Results as given in ChEMBL document CHEMBL1142303, “Imidazo[2,1-b]thiazole system: a scaffold endowing dihydropyridines with selective cardiodepressant activity” (J Med Chem, 2008).
pEC50, pIC50: −log10 of the molar value. The source made the active and inactive calls. No cut-off for these calls is given here.

Columns and labels:
[1] = species on record: Cavia porcellus; test: Inotropic activity at L type calcium channel in guinea pig left atrium assessed as decrease in tension at 10 uM relative to control; type: tissue-based; set-up: scale not given: the % may be the effect or the level left; details: Cardiac atrium
[2] = tested on: HEK293; test: (§1) Displacement of (+)-[5-methyl-3H][…] from L type calcium channel Cav1.2b in rabbit expressed in HEK293 cells; type: cell-based; details: Oryctolagus cuniculus
Method in brief: (§2)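 Intact HEK-293 cells transfected with rabbit Cav1.2a (α1C-a) or Cav1.2b (α1C-b) plasmid, labelled with (+)-[5-methyl-3H]PN200-110. Nonspecific binding about 10–20% of total. IC50 is mean ± S.E.M. of three independent experiments.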

[3] = species on record: Cavia porcellus; test: Chronotropic activity at L type calcium channel in guinea pig right atrium assessed as decrease in spontaneous beating at 1 uM relative to control; type: tissue-based; set-up: scale not given: the % may be the effect or the level left; details: Cardiac atrium
[4] = Inotropic activity at L type calcium channel in guinea pig left atrium assessed as decrease in tension; type: tissue-based; details: Cavia porcellus, Cardiac atrium
Method in brief: (§3)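 Guinea-pig atria: left atrium driven at 1 Hz for inotropy, spontaneously beating right atrium for chronotropy. Increasing cumulative doses, readout is percent decrease. EC50 (inotropic) and EC30 (chronotropic) by Litchfield–Wilcoxon probit analysis on log concentration–response curves, n = 6–7. Not calculated when the maximum effect was below 50%.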

[5] = species on record: Cavia porcellus; test: Chronotropic activity at L type calcium channel in guinea pig right atrium assessed as decrease in spontaneous beating; type: tissue-based; details: Cardiac atrium; method in brief: as §3
[6] = species on record: Cavia porcellus; test: Activity at L type calcium channel in K+ depolarized guinea pig aortic strip assessed as inhibition of calcium induced contraction at 5 uM; type: tissue-based; set-up: scale not given: the % may be the effect or the level left; details: Aorta
Method in brief: (§4)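 Guinea-pig aortic strips depolarized with 80 mM K+. Drugs added cumulatively. Readout is percent inhibition of calcium-induced contraction, n = 5–6. Control versus treated values tested at each concentration by Student's t-test, P < 0.05.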

[7] = Displacement of (+)-[5-methyl-3H][…] from L type calcium channel in guinea pig heart ventricles; set-up: species or system Cavia porcellus
Method in brief: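 Guinea-pig ventricular membranes incubated with 0.5 nM (+)-[5-methyl-3H]PN200-110 and test compounds at 0.1–50 µM in a competitive radioligand assay. Ki and IC50 reported as mean ± S.E.M. Student's t-test, significance P < 0.001.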

[8] = tested on: HEK293; test: (§5) Displacement of (+)-[5-methyl-3H][…] from L type calcium channel Cav1.2a in rabbit expressed in HEK293 cells; type: cell-based; details: Oryctolagus cuniculus; method in brief: as §2
[9] = species on record: Cavia porcellus; test: Activity at L type calcium channel in K+ depolarized guinea pig longitudinal smooth muscle assessed as inhibition of calcium induced contraction at 5 nM; set-up: scale not given: the % may be the effect or the level left
[10] = tested on: Heart; test: Cardiovascular activity in perfused guinea pig heart assessed as change in maximal rate of rise in left ventricular pressure at 10 nM by ECG; type: functional, Cavia porcellus
Method in brief: (§6)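 Guinea-pig heart: values are % change from basal. Parameters are +(dP/dt)max, heart rate, coronary perfusion pressure, PR and QT intervals. Highest concentration tested 10 µM.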

[11] = as §1; type: cell-based, Oryctolagus cuniculus; method in brief: as §2
[12] = species on record: Cavia porcellus; test: Chronotropic activity at L type calcium channel in guinea pig right atrium assessed as decrease in spontaneous beating at 0.1 uM relative to control; type: tissue-based; set-up: scale not given: the % may be the effect or the level left; details: Cardiac atrium
Method in brief: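 Spontaneously beating guinea-pig right atrium: % decrease in rate vs control. Drugs added cumulatively at increasing concentrations, compared with control at each concentration (Student's t-test, P<0.05). Mean ± S.E.M.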

[13] = species on record: Cavia porcellus; test: Activity at L type calcium channel in K+ depolarized guinea pig aortic strip assessed as inhibition of calcium induced contraction at 1 uM; type: tissue-based; set-up: scale not given: the % may be the effect or the level left; details: Aorta
Method in brief: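 Guinea-pig aortic strips depolarized with K+ (80 mM); % inhibition of Ca2+-induced contraction vs control. Drugs added cumulatively, compared with control at each concentration (Student's t-test, P<0.05). Mean ± S.E.M.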

[14] = tested on: Heart; test: Cardiovascular activity in perfused guinea pig heart assessed as change in heart rate at 10 nM by ECG; type: functional, Cavia porcellus; method in brief: as §6
[15] = tested on: Heart; test: Cardiovascular activity in perfused guinea pig heart assessed as change in coronary perfusion pressure at 1 uM by ECG; type: functional, Cavia porcellus; method in brief: as §6
[16] = tested on: Heart; test: Cardiovascular activity in perfused guinea pig heart assessed as change in atrioventricular conduction time at 1 uM by ECG; type: functional, Cavia porcellus
[17] = tested on: Heart; test: Cardiovascular activity in perfused guinea pig heart assessed as change in ventricular repolarization time at 10 nM by ECG; type: functional, Cavia porcellus; method in brief: as §6
[18] = as §5; type: cell-based, Oryctolagus cuniculus; method in brief: as §2
[19] = species on record: Cavia porcellus; test: Inotropic activity at L type calcium channel in guinea pig left atrium assessed as decrease in tension at 1 uM relative to control; type: tissue-based; set-up: scale not given: the % may be the effect or the level left; details: Cardiac atrium
[20] = Activity at L type calcium channel in K+ depolarized guinea pig longitudinal smooth muscle assessed as inhibition of calcium induced contraction; set-up: species or system Cavia porcellus
[21] = species on record: Cavia porcellus; test: Chronotropic activity at L type calcium channel in guinea pig right atrium assessed as decrease in spontaneous beating at 10 uM relative to control; type: tissue-based; set-up: scale not given: the % may be the effect or the level left; details: Cardiac atrium
[22] = species on record: Cavia porcellus; test: Activity at L type calcium channel in K+ depolarized guinea pig aortic strip assessed as inhibition of calcium induced contraction at 50 uM; type: tissue-based; set-up: scale not given: the % may be the effect or the level left; details: Aorta; method in brief: as §4
[23] = species on record: Cavia porcellus; test: Activity at L type calcium channel in K+ depolarized guinea pig longitudinal smooth muscle assessed as inhibition of calcium induced contraction at 10 uM; set-up: scale not given: the % may be the effect or the level left
[24] = tested on: Heart; test: Cardiovascular activity in perfused guinea pig heart assessed as change in maximal rate of rise in left ventricular pressure at 10 uM by ECG; type: functional, Cavia porcellus
Method in brief: (§7)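 Perfused guinea-pig heart. Percentage change from basal value at the highest concentration tested, 10 µM. Parameters: +(dP/dt)max, heart rate, coronary perfusion pressure, PR interval and QT interval from ECG.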

[25] = tested on: Heart; test: Cardiovascular activity in perfused guinea pig heart assessed as change in heart rate at 10 uM by ECG; type: functional, Cavia porcellus; method in brief: as §7
[26] = tested on: Heart; test: Cardiovascular activity in perfused guinea pig heart assessed as change in coronary perfusion pressure at 10 uM by ECG; type: functional, Cavia porcellus; method in brief: as §7
[27] = tested on: Heart; test: Cardiovascular activity in perfused guinea pig heart assessed as change in atrioventricular conduction time at 10 uM by ECG; type: functional, Cavia porcellus; method in brief: as §7
[28] = tested on: Heart; test: Cardiovascular activity in perfused guinea pig heart assessed as change in ventricular repolarization time at 10 uM by ECG; type: functional, Cavia porcellus; method in brief: as §7
[29] = species on record: Cavia porcellus; test: Inotropic activity at L type calcium channel in guinea pig left atrium assessed as decrease in tension at 100 uM relative to control; type: tissue-based; set-up: scale not given: the % may be the effect or the level left; details: Cardiac atrium
[30] = species on record: Cavia porcellus; test: Activity at L type calcium channel in K+ depolarized guinea pig longitudinal smooth muscle assessed as inhibition of calcium induced contraction at 0.5 uM; set-up: scale not given: the % may be the effect or the level left
[31] = species on record: Cavia porcellus; test: Chronotropic activity at L type calcium channel in guinea pig right atrium assessed as decrease in spontaneous beating at 5 uM relative to control; type: tissue-based; set-up: scale not given: the % may be the effect or the level left; details: Cardiac atrium

Q: For COC(=O)C1=C(C)NC(C)=C(C(=O)OC)C1c1c(C(F)(F)F)nc2sccn12, which Activity [1] is on record?
A: 90%

Q: And the Activity [2]?
A: inactive

Q: And the Activity [3]?
A: 54%

Q: And the pEC50 [4]?
A: 7.15

Q: And the EC30 [5]?
A: 0.57 µM

Q: What about the Activity [6] of the same compound?
A: 34%

Q: And the “Log Ki” value [7]?
A: -5.35

Q: And the Activity [8]?
A: inactive

Q: Which Activity [1] does the source give for COC(=O)C1=C(C)NC(C)=C(C(=O)OC)C1c1ccccc1[N+](=O)[O-] [NIFEDIPINE] here?
A: 97%

Q: What about the Activity [9] of the same compound?
A: 70%

Q: And the Activity [10]?
A: -96%

Q: What about the pIC50 [11] of the same compound?
A: 8.44

Q: What about the Activity [12] of the same compound?
A: 85%

Q: What about the pEC50 [4] of the same compound?
A: 6.59

Q: And the EC30 [5]?
A: 0.025 µM

Q: What about the Activity [13] of the same compound?
A: 82%

Q: And the Activity [14]?
A: -60%

Q: And the Activity [15]?
A: -36%

Q: What about the Activity [16] of the same compound?
A: 66%

Q: And the Activity [17]?
A: 37%

Q: What about the “Log Ki” value [7] of the same compound?
A: -8.83

Q: And the pIC50 [18]?
A: 7.35

Q: Which Activity [19] does the source give for COC(=O)C1=C(C)NC(C)=C(C(=O)OC)C1c1c(Cl)nc2sc(C)cn12 here?
A: 63%

Q: And the pIC50 [20]?
A: 5.69

Q: And the Activity [21]?
A: 22%

Q: What about the pEC50 [4] of the same compound?
A: 7.25

Q: What about the Activity [22] of the same compound?
A: 19%

Q: What about the Activity [23] of the same compound?
A: 93%

Q: What about the Activity [24] of the same compound?
A: -35%

Q: And the Activity [25]?
A: 6%

Q: What about the Activity [26] of the same compound?
A: 14%

Q: And the Activity [27]?
A: 61%

Q: And the Activity [28]?
A: -16%

Q: And the “Log Ki” value [7]?
A: < -5

Q: Which results are given for COC(=O)C1=C(C)NC(C)=C(C(=O)OC)C1c1c(-c2cc(OC)cc(OC)c2)nc2sccn12?
A: Activity [29]: 26%; Activity [30]: 89%; pIC50 [20]: 7.26; pIC50 [11]: 8.84; Activity [31]: 90%; EC30 [5]: 0.86 µM; Activity [6]: 40%; Log Ki [7]: -6.51; pIC50 [18]: 6.58
